# Results from different studies.
# Target: Discoidin domain-containing receptor 2 (DDR2, Homo sapiens, UniProt Q16832)
# One construct used (Q16832 22-855): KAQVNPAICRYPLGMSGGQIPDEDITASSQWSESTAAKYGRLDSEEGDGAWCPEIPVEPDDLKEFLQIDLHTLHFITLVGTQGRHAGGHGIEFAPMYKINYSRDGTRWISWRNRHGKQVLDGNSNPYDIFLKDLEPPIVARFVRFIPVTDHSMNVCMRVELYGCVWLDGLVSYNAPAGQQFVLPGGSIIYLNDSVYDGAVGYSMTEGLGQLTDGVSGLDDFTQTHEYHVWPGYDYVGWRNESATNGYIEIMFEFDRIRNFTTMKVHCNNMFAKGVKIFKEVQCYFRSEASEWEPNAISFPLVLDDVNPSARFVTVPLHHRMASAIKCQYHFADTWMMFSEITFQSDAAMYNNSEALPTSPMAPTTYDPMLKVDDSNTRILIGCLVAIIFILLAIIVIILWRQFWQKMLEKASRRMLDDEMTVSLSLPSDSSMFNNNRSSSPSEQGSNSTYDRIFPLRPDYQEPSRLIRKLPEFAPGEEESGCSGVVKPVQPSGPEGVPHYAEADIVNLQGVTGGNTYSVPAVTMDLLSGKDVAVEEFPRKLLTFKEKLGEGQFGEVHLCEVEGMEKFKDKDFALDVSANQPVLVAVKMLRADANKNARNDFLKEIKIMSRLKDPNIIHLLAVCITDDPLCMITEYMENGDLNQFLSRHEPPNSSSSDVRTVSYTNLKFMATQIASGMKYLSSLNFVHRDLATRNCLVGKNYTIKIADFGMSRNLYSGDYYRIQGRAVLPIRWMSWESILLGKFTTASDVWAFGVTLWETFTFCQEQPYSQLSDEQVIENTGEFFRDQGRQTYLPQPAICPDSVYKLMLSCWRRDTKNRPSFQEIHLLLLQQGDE
Structure (SMILES),assay,conditions,endpoint,value
CC(C)(C)c1cc(C=C(C#N)C#N)cc(Br)c1O,"enzyme activity, inhibitor",0.5 µM,remaining activity,105%
Cn1cc(-c2cccc(N3CCc4c(sc5c4CC(C)(C)C5)C3=O)c2CO)cc(Nc2ccncn2)c1=O,"enzyme activity, inhibitor",1 µM,inhibition,1%
N#CC1(c2ccccn2)CCN(Cc2cc(C(=O)O)c(=O)n3ccccc23)CC1,"cell-free assay, competition with immobilised ligand",1 µM,remaining binding,100%
Cn1cc(-c2cc(F)cc(N3CCn4c(cc5c4CCCC5)C3=O)c2CO)cc(Nc2ccc(N3CCN(C4COC4)CC3)cn2)c1=O,"enzyme activity, inhibitor",0.1 µM,inhibition,-7%
C#Cc1n[nH]c2c(-c3cn([C@@H](C)c4ccccc4)c(=O)[nH]c3=O)cc(F)cc12,"enzyme activity, inhibitor",0.1 µM,inhibition,-1.1%
COc1cc(Nc2ncc(F)c(Nc3ccc4c(n3)NC(=O)C(C)(C)O4)n2)cc(OC)c1OC,"binding, competition with immobilised ligand",10 µM,inhibition,86%
C#Cc1n[nH]c2c(-c3cn([C@@H](C)c4ccccn4)c(=O)[nH]c3=O)cc(F)cc12,"enzyme activity, inhibitor",0.1 µM,inhibition,0.9%
O=c1[nH]c2ccccc2n1C1CCN(Cc2ccc(-c3[nH]c4cc5ncnc5cc4nc3-c3ccccc3)cc2)CC1,cell-free assay,0.5 µM,remaining signal,99.2%
Nc1ncc(-c2nc(N3CCOCC3)nc(N3CCOCC3)n2)c(C(F)F)n1,"cell-free assay, competition with immobilised ligand",10 µM,remaining binding,57%
Cn1cncc1[C@@](O)(COc1ccc(C#N)cc1-c1ccc(OC(F)(F)F)cc1)c1ccc(C#N)cc1,"cell-free assay, competition with immobilised ligand",1 µM,remaining binding,95%
COc1ncccc1-c1cnn2ccc(N3CCN(C(=O)OC(C)C)CC3)nc12,"binding, competition with immobilised ligand",1 µM,remaining binding,36%
Cc1nn(C)cc1-c1nc2c(N3CCN(Cc4ccc(Cl)cc4)CC3)c(Cl)cnc2[nH]1,"binding, competition with immobilised ligand",1 µM,remaining binding,96%
